The text below walks through data of ChEMBL document CHEMBL4190362, “Synthesis, biological evaluation and quantitative structure-active relationships of 1,3-thiazolidin-4-one derivatives. A promising chemical scaffold endowed with high antifungal potency and low cytotoxicity” (Eur J Med Chem, 2017).

Common to all, as to type: functional
The test system of one test is Staphylococcus aureus. As to the kind of experiment: Antibacterial activity against Staphylococcus aureus assessed as inhibition of microbial growth incubated for 18 to 22 hrs by broth microdilution method. The procedure, abridged: (§1)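 Broth microdilution in Mueller-Hinton II broth following NCCLS recommendations; compounds dissolved in DMSO.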
A general note: Broth dilution looks for growth in wells or tubes with falling amounts of substance.

In another test the test system is Staphylococcus warneri. As to the kind of experiment: Antibacterial activity against Staphylococcus warneri assessed as inhibition of microbial growth incubated for 18 to 22 hrs by broth microdilution method. The procedure, abridged:
as §1

For a further test, the system named is Enterococcus faecalis. As to the kind of experiment: Antibacterial activity against Streptococcus faecalis assessed as inhibition of microbial growth incubated for 18 to 22 hrs by broth microdilution method. Summed up:
as §1

The test system of another test is Escherichia coli. As to the kind of experiment: Antibacterial activity against Escherichia coli assessed as inhibition of microbial growth incubated for 18 to 22 hrs by broth microdilution method. Summed up:
as §1

A further test relates to Proteus mirabilis. As to the kind of experiment: Antibacterial activity against Proteus mirabilis assessed as inhibition of microbial growth incubated for 18 to 22 hrs by broth microdilution method. The procedure, abridged: as §1
The next test relates to Enterobacter. Briefly: Antibacterial activity against Enterobacter spp. assessed as inhibition of microbial growth incubated for 18 to 22 hrs by broth microdilution method. Summed up:
as §1

A further test has as its system Klebsiella oxytoca. Briefly: Antibacterial activity against Klebsiella oxytoca assessed as inhibition of microbial growth incubated for 18 to 22 hrs by broth microdilution method. Summed up:
as §1

The subject of a further test is Candida albicans. As to the kind of experiment: Antifungal activity against Candida albicans clinical isolates assessed as inhibition of microbial growth incubated for 24 hrs by broth microdilution method. Summed up:
(§2)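 Twenty-two clinical Candida isolates (8 C. albicans, 4 C. glabrata, 3 C. tropicalis, 3 C. krusei, 2 C. parapsilosis, 2 C. sake) were identified by colony morphology and biochemistry and subcultured at 35 °C for purity. Compounds were dissolved in DMSO and tested by broth microdilution in Sabouraud dextrose broth per NCCLS/CLSI/EUCAST guidance. Values are geometric mean MIC per species (µg/mL).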

For another test, the system named is Nakaseomyces glabratus. Briefly: Antifungal activity against Candida glabrata clinical isolates assessed as inhibition of microbial growth incubated for 24 hrs by broth microdilution method. The procedure, abridged: as §2
For another test, the system named is Candida tropicalis. Briefly: Antifungal activity against Candida tropicalis clinical isolates assessed as inhibition of microbial growth incubated for 24 hrs by broth microdilution method. Summed up: as §2
In a further test the test system is Pichia kudriavzevii. Briefly: Antifungal activity against Candida krusei clinical isolates assessed as inhibition of microbial growth incubated for 24 hrs by broth microdilution method. The procedure, abridged:
as §2

A further test relates to Candida parapsilosis. As to the kind of experiment: Antifungal activity against Candida parapsilosis clinical isolates assessed as inhibition of microbial growth incubated for 24 hrs by broth microdilution method. The conditions noted are these: Lodderomyces parapsilosis. The procedure, abridged:
as §2

A further test deals with [Candida] sake. As to the kind of experiment: Antifungal activity against Candida sake clinical isolates assessed as inhibition of microbial growth incubated for 24 hrs by broth microdilution method. The conditions noted are these: Fermentozyma sake. Summed up:
as §2

Broadly, the MIC is the least concentration at which growth counts as inhibited. Regarding `C/C(=N/N=C1/SCC(=O)N1Cc1ccccc1)c1ccco1`, the minimal inhibitory concentration (MIC) in the test with Staphylococcus aureus, in the test with Staphylococcus warneri, in the test on Enterococcus faecalis, in the test on Escherichia coli, in the test with Proteus mirabilis and in the test on Enterobacter was no less than 256 µg/mL in each case. Further, the MIC in the test on Klebsiella oxytoca was no less than 256 µg/mL; in the test on Candida albicans, 256 µg/mL; with Nakaseomyces glabratus, 256 µg/mL; with Candida tropicalis, 256 µg/mL; in the test on Pichia kudriavzevii, 256 µg/mL; in the test with Candida parapsilosis, 256 µg/mL. Besides, the MIC in test [Candida] sake is 256 µg/mL.

Regarding `CC1CCC/C1=N/N=C1/SCC(=O)N1Cc1ccccc1` (centres undefined), the minimum inhibitory concentration (MIC) in the test with Staphylococcus aureus, in the test on Staphylococcus warneri, with Enterococcus faecalis, in the test on Escherichia coli, in the test with Proteus mirabilis and in the test with Enterobacter was no less than 256 µg/mL throughout. Further, the MIC in the test with Klebsiella oxytoca is no less than 256 µg/mL; in the test on Candida albicans, 8 µg/mL; in the test with Nakaseomyces glabratus it was 8 µg/mL; in the test on Candida tropicalis, 8 µg/mL; in the test on Pichia kudriavzevii, 4 µg/mL; in the test on Candida parapsilosis, 4 µg/mL. In addition, the MIC in [Candida] sake stood at 4 µg/mL.

For the compound `CC1CCC(=N/N=C2/SCC(=O)N2Cc2ccccc2)CC1` (centres undefined), the minimum inhibitory concentration (MIC) in the test on Staphylococcus aureus, in the test on Staphylococcus warneri, in the test on Enterococcus faecalis, in the test on Escherichia coli, in the test on Proteus mirabilis and in the test on Enterobacter was no less than 256 µg/mL in each case. Moreover, the minimum inhibitory concentration (MIC) in the test on Klebsiella oxytoca is no less than 256 µg/mL; with Candida albicans it was 8 µg/mL; in the test with Nakaseomyces glabratus, 8 µg/mL; in the test with Candida tropicalis, 16 µg/mL; in the test with Pichia kudriavzevii, 16 µg/mL; with Candida parapsilosis, 16 µg/mL. In addition, the minimum inhibitory concentration (MIC) in [Candida] sake is 16 µg/mL.

Regarding `CC1CCCC/C1=N/N=C1/SCC(=O)N1Cc1ccccc1` (centres undefined), the minimal inhibitory concentration (MIC) with Staphylococcus aureus, with Staphylococcus warneri, in the test on Enterococcus faecalis, in the test on Escherichia coli, with Proteus mirabilis and in the test with Enterobacter was no less than 256 µg/mL throughout. Further, the MIC in the test with Klebsiella oxytoca was no less than 256 µg/mL; in the test with Candida albicans it was 16 µg/mL; in the test with Nakaseomyces glabratus, 2 µg/mL; with Candida tropicalis it was 32 µg/mL; with Pichia kudriavzevii, 16 µg/mL; with Candida parapsilosis, 4 µg/mL. The MIC in test [Candida] sake was 16 µg/mL.

As for `C/C(=N/N=C1/SCC(=O)N1Cc1ccccc1)C1CCCCC1`, the minimum inhibitory concentration (MIC) with Staphylococcus aureus, in the test on Staphylococcus warneri, with Enterococcus faecalis, in the test with Escherichia coli, in the test on Proteus mirabilis and in the test with Enterobacter was no less than 256 µg/mL each time. Besides, the MIC in the test with Klebsiella oxytoca is no less than 256 µg/mL; in the test with Candida albicans it was 8 µg/mL; in the test on Nakaseomyces glabratus, 8 µg/mL; with Candida tropicalis it was 8 µg/mL; in the test on Pichia kudriavzevii it was 8 µg/mL; in the test with Candida parapsilosis, 8 µg/mL. For the same compound, in test [Candida] sake, the MIC worked out at 8 µg/mL.

Take `O=C1CS/C(=N/N=C2CCCCCCC2)N1Cc1ccccc1`: the MIC in the test with Staphylococcus aureus, in the test on Staphylococcus warneri, in the test on Enterococcus faecalis, with Escherichia coli, with Proteus mirabilis and in the test on Enterobacter was no less than 256 µg/mL each time. Besides, the MIC in the test with Klebsiella oxytoca was no less than 256 µg/mL; with Candida albicans it was 8 µg/mL; with Nakaseomyces glabratus, 8 µg/mL; in the test on Candida tropicalis, 8 µg/mL; in the test with Pichia kudriavzevii it was 8 µg/mL; in the test on Candida parapsilosis it was 8 µg/mL. Moreover, in [Candida] sake, the minimum inhibitory concentration (MIC) is 8 µg/mL.

Consider `O=C1CS/C(=N/N=C\c2ccco2)N1Cc1ccccc1`, for which the minimal inhibitory concentration (MIC) in the test on Staphylococcus aureus, with Staphylococcus warneri, with Enterococcus faecalis, in the test with Escherichia coli, with Proteus mirabilis and with Enterobacter was no less than 256 µg/mL each time. For the same compound, the MIC in the test on Klebsiella oxytoca was no less than 256 µg/mL; in the test on Candida albicans it was 8 µg/mL; in the test on Nakaseomyces glabratus, 4 µg/mL; in the test with Candida tropicalis, 8 µg/mL; in the test with Pichia kudriavzevii, 4 µg/mL; in the test with Candida parapsilosis, 4 µg/mL. In addition, in test [Candida] sake, the MIC turned out to be 4 µg/mL.

As for `O=C1CS/C(=N/N=C2CCCC2)N1Cc1ccccc1`, the MIC in the test on Staphylococcus aureus, with Staphylococcus warneri, with Enterococcus faecalis, in the test on Escherichia coli, in the test with Proteus mirabilis and in the test on Enterobacter was no less than 256 µg/mL in each case. Moreover, the MIC in the test with Klebsiella oxytoca is no less than 256 µg/mL; in the test with Candida albicans it was 8 µg/mL; in the test on Nakaseomyces glabratus it was 8 µg/mL; with Candida tropicalis it was 16 µg/mL; in the test on Pichia kudriavzevii, 16 µg/mL; in the test on Candida parapsilosis it was 16 µg/mL. Besides, the minimal inhibitory concentration (MIC) in test [Candida] sake was determined as 16 µg/mL.

As to `O=C1CS/C(=N/N=C\c2cccs2)N1Cc1ccccc1`, the MIC with Staphylococcus aureus, with Staphylococcus warneri, with Enterococcus faecalis, with Escherichia coli, in the test with Proteus mirabilis and in the test on Enterobacter was no less than 256 µg/mL throughout. For the same compound, the MIC with Klebsiella oxytoca was no less than 256 µg/mL; in the test with Candida albicans, 8 µg/mL; in the test with Nakaseomyces glabratus it was 8 µg/mL; in the test on Candida tropicalis it was 8 µg/mL; in the test with Pichia kudriavzevii it was 32 µg/mL; with Candida parapsilosis it was 32 µg/mL. Moreover, the MIC in test [Candida] sake was found to be 32 µg/mL.

Regarding `O=C1CS/C(=N/N=C2CCCCCC2)N1Cc1ccccc1`, the MIC in the test with Staphylococcus aureus, in the test on Staphylococcus warneri, in the test on Enterococcus faecalis, with Escherichia coli, in the test on Proteus mirabilis and in the test on Enterobacter was no less than 256 µg/mL each time. For the same compound, the MIC in the test on Klebsiella oxytoca was no less than 256 µg/mL; in the test with Candida albicans it was 256 µg/mL; in the test with Nakaseomyces glabratus, 256 µg/mL; in the test on Candida tropicalis, 256 µg/mL; with Pichia kudriavzevii, 256 µg/mL; with Candida parapsilosis, 256 µg/mL. In addition, in test [Candida] sake, the MIC is 256 µg/mL.

Consider `CC1CC/C(=N/N=C2/SCC(=O)N2Cc2ccccc2)C1` (centres undefined), for which the minimal inhibitory concentration (MIC) in the test with Staphylococcus aureus, in the test on Staphylococcus warneri, in the test with Enterococcus faecalis, with Escherichia coli, in the test on Proteus mirabilis and in the test with Enterobacter was no less than 256 µg/mL each time. The minimum inhibitory concentration (MIC) in the test with Klebsiella oxytoca is no less than 256 µg/mL; in the test with Candida albicans, 256 µg/mL; in the test with Nakaseomyces glabratus, 256 µg/mL; with Candida tropicalis it was 256 µg/mL; with Pichia kudriavzevii, 256 µg/mL; in the test on Candida parapsilosis, 256 µg/mL. Moreover, the minimum inhibitory concentration (MIC) in test [Candida] sake worked out at 256 µg/mL.

Take `CC1CCC/C(=N/N=C2/SCC(=O)N2Cc2ccccc2)C1` (centres undefined): the MIC in the test on Staphylococcus aureus, in the test on Staphylococcus warneri, in the test on Enterococcus faecalis, in the test with Escherichia coli, in the test on Proteus mirabilis and in the test on Enterobacter was no less than 256 µg/mL each time. The minimum inhibitory concentration (MIC) in the test on Klebsiella oxytoca is no less than 256 µg/mL; with Candida albicans it was 8 µg/mL; in the test with Nakaseomyces glabratus, 8 µg/mL; with Candida tropicalis it was 8 µg/mL; in the test with Pichia kudriavzevii, 4 µg/mL; with Candida parapsilosis, 4 µg/mL. Besides, the minimum inhibitory concentration (MIC) in [Candida] sake was found to be 4 µg/mL.

For `C/C(=N/N=C1\NC(=O)CS1)c1ccc(/C(C)=N\N=C2/NC(=O)CS2)cc1`, the minimal inhibitory concentration (MIC) with Staphylococcus aureus, in the test on Staphylococcus warneri, with Enterococcus faecalis, in the test with Escherichia coli, with Proteus mirabilis and in the test with Enterobacter was no less than 256 µg/mL in each case. For the same compound, the MIC is no less than 256 µg/mL in the test with Klebsiella oxytoca; 2 µg/mL in the test on Candida albicans; 2 µg/mL in the test on Nakaseomyces glabratus; 2 µg/mL in the test on Candida tropicalis; 2 µg/mL in the test on Pichia kudriavzevii; 2 µg/mL with Candida parapsilosis. Moreover, the MIC in test [Candida] sake amounted to 2 µg/mL.
